Reference: PMC9306620 (Clinical Pharmacology in Drug Development, 2022)
Values joined by “and” are separate entries in the source; they are usually repeats but may differ in a detail not shown here. Identical values can stand only once. Like-named read-outs stand apart in the source and are kept apart here.

How the values were obtained:
[1] = type: in vivo, healthy participants; conditions: 200 mg, moderate-fat meal; for AUC(0-t) / AUC(0-inf) / Cmax: human, plasma, oral, geometric LS mean, part 1, analysis of variance, n = 18; for AUC(0-t): AUC0-t; for AUC(0-inf): AUC0-∞
How it was run: (§1)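 Randomized, open-label, single-dose crossover in healthy adults aged 18–55, with periods separated by a ≥7-day washout. Each oral 200 mg dose was given as two 100-mg units. Plasma was sampled 40 min predose and 1–96 h postdose and assayed by UHPLC-MS/MS. Noncompartmental parameters used actual sampling times. ln-AUC0-t, AUC0-∞ and Cmax were analysed by linear mixed-effects model (treatment, period, sequence fixed; participant random) with 90% CIs.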

[2] = Part 2: food effect on plasma pharmacokinetics of the tablet formulation; type: in vivo, healthy participants; conditions: for AUC(0-t) / AUC(0-inf) / Cmax: human, plasma, oral, 200 mg, geometric LS mean, part 2, analysis of variance; for AUC(0-t): AUC0-t; for AUC(0-inf): AUC0-∞
How it was run: as §1

[3] = Part 1: safety and tolerability; type: in vivo, healthy participants; conditions: N = 18
How it was run: (§2)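 Safety followed a single oral 200 mg dose given as two 100-mg capsules or tablets. Adverse events, clinical laboratory tests, vital signs, 12-lead ECG and physical examination were monitored. The safety population was all participants receiving ≥1 dose, summarized descriptively by treatment. AEs occurring later than last treatment + 5 days were not counted. The investigator assessed each AE for drug relatedness.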

[4] = Part 2: safety and tolerability; type: in vivo, healthy participants; conditions: for Adverse events: abdominal distention (drug related) / Adverse events: anxiety / Adverse events: any event / Adverse events: diarrhea (drug related) / Adverse events: dysmenorrhea / Adverse events: eye irritation / Adverse events: rash maculopapular (drug related, led to withdrawal): part 2, tablet 200 mg
How it was run: as §2

[5] = cited from earlier work
HIV-1 = conditions: 200-mg dose, treatment-naive adults with HIV-1, phase IIa; cited from earlier work
[6] = tested on: uridine diphosphate glucuronosyltransferase 1A1; conditions: in vitro; cited from earlier work
[7] = tested on: organic anion-transporting polypeptide 1B3; conditions: in vitro; cited from earlier work
HIV-1 subtypes = conditions: in vitro; cited from earlier work
[8] = drug interaction studies; cited from earlier work
[9] = tablet 200 mg, high fat, n = 21
[10] = tablet 200 mg, moderate fat, n = 20
[11] = tablet 200 mg, high fat vs fasted, part 2
[12] = tablet 200 mg, moderate fat vs fasted, part 2

Question: For C=C(C)[C@@H]1CC[C@]2(NCCN3CCS(=O)(=O)CC3)CC[C@]3(C)[C@H](CC[C@@H]4[C@@]5(C)CC=C(C6=CC[C@@](CF)(C(=O)O)CC6)C(C)(C)[C@@H]5CC[C@]43C)[C@@H]12 [GSK3640254], which AUC(0-t) ([1]; capsule) is on record?
Answer: 33700 ng·h/mL

Question: And the AUC(0-t) ([1]; tablet)?
Answer: 33800 ng·h/mL

Question: What about the AUC(0-inf) ([1]; capsule) of the same compound?
Answer: 36900 ng·h/mL

Question: And the AUC(0-inf) ([1]; tablet)?
Answer: 36900 ng·h/mL

Question: What about the Cmax ([1]; capsule) of the same compound?
Answer: 1200 ng/mL

Question: And the Cmax ([1]; tablet)?
Answer: 1310 ng/mL

Question: What about the “AUC0-t, geometric LS mean ratio” value ([1]; tablet vs capsule, part 1) of the same compound?
Answer: 1.00

Question: What about the “AUC0-∞, geometric LS mean ratio” value ([1]; tablet vs capsule, part 1) of the same compound?
Answer: 0.998

Question: What about the “Cmax, geometric LS mean ratio” value ([1]; tablet vs capsule, part 1) of the same compound?
Answer: 1.09

Question: What about the AUC(0-t) ([2]; tablet 200 mg, fasted, n = 13) of the same compound?
Answer: 12200 ng·h/mL

Question: And the AUC(0-t) [2, 9]?
Answer: 34100 ng·h/mL

Question: And the AUC(0-t) [2, 10]?
Answer: 38500 ng·h/mL

Question: What about the AUC(0-inf) ([2]; tablet 200 mg, fasted, n = 10) of the same compound?
Answer: 14200 ng·h/mL

Question: And the AUC(0-inf) [2, 9]?
Answer: 36900 ng·h/mL

Question: And the AUC(0-inf) [2, 10]?
Answer: 41600 ng·h/mL

Question: What about the Cmax ([2]; tablet 200 mg, fasted, n = 13) of the same compound?
Answer: 351 ng/mL

Question: What about the Cmax [2, 9] of the same compound?
Answer: 1080 ng/mL

Question: What about the Cmax [2, 10] of the same compound?
Answer: 1440 ng/mL

Question: And the “AUC0-t, geometric LS mean ratio compared with fasted conditions” value [2, 11]?
Answer: 2.79

Question: What about the “AUC0-∞, geometric LS mean ratio compared with fasted conditions” value [2, 11] of the same compound?
Answer: 2.59

Question: What about the “Cmax, geometric LS mean ratio compared with fasted conditions” value [2, 11] of the same compound?
Answer: 3.08

Question: What about the “mean Cmax, fold higher than under fasted conditions” value ([2]; tablet 200 mg, high-fat conditions, part 2) of the same compound?
Answer: ~3 fold

Question: What about the “AUC0-t, geometric LS mean ratio compared with fasted conditions” value [2, 12] of the same compound?
Answer: 3.15

Question: What about the “AUC0-∞, geometric LS mean ratio compared with fasted conditions” value [2, 12] of the same compound?
Answer: 2.93

Question: What about the “Cmax, geometric LS mean ratio compared with fasted conditions” value [2, 12] of the same compound?
Answer: 4.10

Question: What about the “mean estimate for CL/F, lower than under fasted conditions” value ([2]; tablet 200 mg, moderate- or high-fat conditions, part 2) of the same compound?
Answer: > 60%

Question: And the “mean Cmax, fold higher than under fasted conditions” value ([2]; tablet 200 mg, moderate-fat conditions, part 2)?
Answer: ≈ 4 fold

Question: What about the “t1/2, arithmetic mean (SD)” value ([2]; tablet, single dose 200 mg, fasted conditions, part 2, n = 10) of the same compound?
Answer: 25.9 (3.33) hour

Question: And the “t1/2, arithmetic mean (SD)” value ([2]; tablet, single dose 200 mg, high-fat conditions, part 2, N = 21)?
Answer: 25.1 (4.18) hour

Question: And the “t1/2, geometric mean (%CVb)” value ([2]; tablet, single dose 200 mg, moderate-fat conditions, part 2, N = 20)?
Answer: 24.9 (18.0) hour

Question: And the “Adverse events: abdominal distention (drug related)” value ([3]; part 1, capsule 200 mg)?
Answer: 0 n (%)

Question: What about the “Adverse events: anxiety” value ([3]; part 1, capsule 200 mg) of the same compound?
Answer: 0 n (%)

Question: And the “Adverse events: diarrhea (drug related)” value ([3]; part 1, capsule 200 mg)?
Answer: 0 n (%)

Question: And the “Adverse events: dysmenorrhea” value ([3]; part 1, capsule 200 mg)?
Answer: 0 n (%)

Question: What about the “Adverse events: eye irritation” value ([3]; part 1, capsule 200 mg) of the same compound?
Answer: 0 n (%)

Question: What about the “Adverse events: rash maculopapular (drug related, led to withdrawal)” value (“Adverse events: rash maculopapular” for short) ([3]; part 1, capsule 200 mg) of the same compound?
Answer: 0 n (%)

Question: And the “Adverse events: abdominal distention (drug related)” value ([3]; part 1, tablet 200 mg)?
Answer: 0 n (%)

Question: What about the “Adverse events: anxiety” value ([3]; part 1, tablet 200 mg) of the same compound?
Answer: 0 n (%)

Question: What about the “Adverse events: any event” value ([3]; part 1, tablet 200 mg) of the same compound?
Answer: 1 (6) n (%)

Question: And the “Adverse events: diarrhea (drug related)” value ([3]; part 1, tablet 200 mg)?
Answer: 0 n (%)

Question: What about the “Adverse events: dysmenorrhea” value ([3]; part 1, tablet 200 mg) of the same compound?
Answer: 0 n (%)

Question: And the “Adverse events: eye irritation” value ([3]; part 1, tablet 200 mg)?
Answer: 1 (6%) n (%) and 1 (6) n (%)

Question: What about the “Adverse events: rash maculopapular” value ([3]; part 1, tablet 200 mg) of the same compound?
Answer: 0 n (%)

Question: And the “Adverse events: abdominal distention (drug related)” value ([4]; fasted, N = 19)?
Answer: 0 n (%)

Question: What about the “Adverse events: anxiety” value ([4]; fasted, N = 19) of the same compound?
Answer: 0 n (%)

Question: And the “Adverse events: any event” value ([4]; fasted, N = 19)?
Answer: 0 n (%)

Question: And the “Adverse events: diarrhea (drug related)” value ([4]; fasted, N = 19)?
Answer: 0 n (%)

Question: And the “Adverse events: dysmenorrhea” value ([4]; fasted, N = 19)?
Answer: 0 n (%)

Question: What about the “Adverse events: eye irritation” value ([4]; fasted, N = 19) of the same compound?
Answer: 0 n (%)

Question: And the “Adverse events: rash maculopapular” value ([4]; fasted, N = 19)?
Answer: 0 n (%)

Question: And the “Adverse events: abdominal distention (drug related)” value ([4]; high fat, N = 21)?
Answer: 1 (5) n (%)

Question: And the “Adverse events: anxiety” value ([4]; high fat, N = 21)?
Answer: 1 (5) n (%)

Question: What about the “Adverse events: any event” value ([4]; high fat, N = 21) of the same compound?
Answer: 5 (24%) n (%) and 5 (24) n (%)

Question: And the “Adverse events: diarrhea (drug related)” value ([4]; high fat, N = 21)?
Answer: 2 n (%) and 2 (10) n (%)

Question: And the “Adverse events: dysmenorrhea” value ([4]; high fat, N = 21)?
Answer: 1 (5) n (%)

Question: And the “Adverse events: eye irritation” value ([4]; high fat, N = 21)?
Answer: 0 n (%)

Question: What about the “Adverse events: rash maculopapular” value ([4]; high fat, N = 21) of the same compound?
Answer: 1 (5) n (%)

Question: And the “Adverse events: abdominal distention (drug related)” value ([4]; moderate fat, N = 20)?
Answer: 0 n (%)

Question: What about the “Adverse events: anxiety” value ([4]; moderate fat, N = 20) of the same compound?
Answer: 0 n (%)

Question: And the “Adverse events: any event” value ([4]; moderate fat, N = 20)?
Answer: 0 n (%)

Question: And the “Adverse events: diarrhea (drug related)” value ([4]; moderate fat, N = 20)?
Answer: 0 n (%)

Question: What about the “Adverse events: dysmenorrhea” value ([4]; moderate fat, N = 20) of the same compound?
Answer: 0 n (%)

Question: What about the “Adverse events: eye irritation” value ([4]; moderate fat, N = 20) of the same compound?
Answer: 0 n (%)

Question: And the “Adverse events: rash maculopapular” value ([4]; moderate fat, N = 20)?
Answer: 0 n (%)

Question: What about the “participants reporting AEs considered related to the study treatment” value ([4]; part 2, tablets 200 mg, high-fat conditions) of the same compound?
Answer: 10%

Question: What about the “highest incidence of adverse events” value ([4]; tablet 200 mg, high-fat conditions) of the same compound?
Answer: 24%

Question: And the estimated half-life ([5]; 200-mg dose, healthy participants)?
Answer: approximately 22.6 hours

Question: And the tolerability ([5]; phase I studies in healthy participants, headache most common AE)?
Answer: generally well tolerated

Question: And the “reduction in plasma HIV-1 RNA” value (HIV-1)?
Answer: approximately 2 log10

Question: What about the “inhibition of uridine diphosphate glucuronosyltransferase 1A1” value [6] of the same compound?
Answer: inhibitor

Question: And the “inhibition of organic anion-transporting polypeptide 1B3” value [7]?
Answer: inhibitor

Question: What about the “inhibition across various HIV-1 subtypes” value (HIV-1 subtypes) of the same compound?
Answer: broad‐spectrum potent inhibition

Question: And the “effect on the pharmacokinetics of combined oral contraceptives” value [8]?
Answer: no meaningful effect

Question: What about the “effect on the pharmacokinetics of dolutegravir” value [8] of the same compound?
Answer: no meaningful effect

Question: What about the “effect on the pharmacokinetics of tenofovir alafenamide” value [8] of the same compound?
Answer: no meaningful effect
